Measured values taken from ChEMBL document CHEMBL4689842, “EUbOPEN Chemogenomics Library wave 1” (2021).
Several values for one entry are separate records, joined by “and”; a condition that tells them apart may be missing. Identical values can stand only once.

Test system: Fibroblast
Experiment: Multiplex assay against human fibroblast
Format: toxicity, cell-based
How it was run: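 Values for tubulin, mitochondrial-mass and membrane-permeability phenotypes are per cents of cells with healthy nuclei. These cells were identified by CellPathfinder machine-learning gating of live cells that had been stained at seeding with Hoechst33342, BioTracker Green Microtubule Cytoskeleton Dye, MitoTracker Red and Annexin V Alexa Fluor 680 and imaged on a CQ1 microscope at 37°C and 5% CO2 after compound addition. The gating first set Hoechst high-intensity objects apart from normal cells, then split normal cells into healthy, pyknosed or fragmented nuclei, and pyknosed cells into mitotic or apoptotic.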

[1] = 12 h, 10 µM, compound concentration 10 uM, replicate 1
[2] = 12 h, 10 µM, compound concentration 10 uM, replicate 2
[3] = 24 h, 10 µM, compound concentration 10 uM, replicate 1
[4] = 24 h, 10 µM, compound concentration 10 uM, replicate 2
[5] = 12 h, 1 µM, compound concentration 1 uM, replicate 1
[6] = 12 h, 1 µM, compound concentration 1 uM, replicate 2
[7] = 24 h, 1 µM, compound concentration 1 uM, replicate 1
[8] = 24 h, 1 µM, compound concentration 1 uM, replicate 2
[9] = 48 h, 1 µM, compound concentration 1 uM, replicate 1
[10] = 48 h, 1 µM, compound concentration 1 uM, replicate 2
[11] = 48 h, 10 µM, compound concentration 10 uM, replicate 1
[12] = 48 h, 10 µM, compound concentration 10 uM, replicate 2

With `Cn1cncc1[C@@](O)(COc1ccc(C#N)cc1-c1ccc(OC(F)(F)F)cc1)c1ccc(C#N)cc1` [A-108] the “Population Apoptotic (%)” value [1] was 53% and 83%, the “Population Fragmented Nuclei (%)” value [1] was 39% and 19% and the “Population Healthy Nuclei (%)” value [1] was 44% and 66%. For the same compound, the “Population Hoechst High Intensity Objects (%)” value [1] was 15% and 12%, the “Population Membrane Permeable-Phenotype (%)” value [1] was 23% and 8% and the “Population Mitochondria Different-Phenotype (%)” value [1] was 20% and 7%. For the same compound, the “Population Mitotic Cells (%)” value [1] was 46% and 16%, the “Population Normal (%)” value [1] was 84% and 87% and the “Population Pyknosed Nuclei (%)” value [1] was 15% and 14%. For the same compound, the “Total Cell Count” value [1] was 192 and 337, the “Population Apoptotic (%)” value [2] was 42% and 57% and the “Population Fragmented Nuclei (%)” value [2] was 52% and 61%. For the same compound, the “Population Healthy Nuclei (%)” value [2] was 34% and 26%, the “Population Hoechst High Intensity Objects (%)” value [2] was 32% and the “Population Membrane Permeable-Phenotype (%)” value [2] was 0% and 5%. The “Population Mitotic Cells (%)” value [2] was 57% and 42%, the “Population Normal (%)” value [2] was 67% and the “Population Pyknosed Nuclei (%)” value [2] was 12% and 11%. The “Population Tubulin-Different-Phenotype (%)” value [2] was 26% and 52%, the “Total Cell Count” value [2] was 82 and 94 and the “Population Apoptotic (%)” value [3] was 54% and 58%. The “Population Fragmented Nuclei (%)” value [3] was 40% and 16%, the “Population Healthy Nuclei (%)” value [3] was 47% and 69% and the “Population Hoechst High Intensity Objects (%)” value [3] was 11% and 16%. The “Population Membrane Permeable-Phenotype (%)” value [3] was 3% and 7%, the “Population Mitotic Cells (%)” value [3] was 45% and 41% and the “Population Normal (%)” value [3] was 88% and 83%. For the same compound, the “Population Pyknosed Nuclei (%)” value [3] was 14%, the “Total Cell Count” value [3] was 216 and 318 and the “Population Apoptotic (%)” value [4] was 50% and 62%. For the same compound, the “Population Fragmented Nuclei (%)” value [4] was 50%, the “Population Healthy Nuclei (%)” value [4] was 43% and 37% and the “Population Hoechst High Intensity Objects (%)” value [4] was 29% and 21%. The “Population Membrane Permeable-Phenotype (%)” value [4] was 14% and 16%, the “Population Mitochondria Different-Phenotype (%)” value [4] was 66% and 28% and the “Population Mitotic Cells (%)” value [4] was 50% and 37%. The “Population Normal (%)” value [4] was 70% and 78%, the “Population Pyknosed Nuclei (%)” value [4] was 6% and 11% and the “Population Tubulin-Different-Phenotype (%)” value [4] was 37% and 52%. For the same compound, the “Total Cell Count” value [4] was 88 and 85.
In the case of `CN(C)CC#Cc1ccc(OCCCc2sc(N3CCc4cccc(C(=O)Nc5nc6ccccc6s5)c4C3)nc2C(=O)O)c(F)c1` [A-1155463], the “Population Apoptotic (%)” value [5] is reported as 74%, the “Population Fragmented Nuclei (%)” value [5] is reported as 27% and the “Population Healthy Nuclei (%)” value [5] is reported as 44%. The “Population Hoechst High Intensity Objects (%)” value [5] was 12%, the “Population Membrane Permeable-Phenotype (%)” value [5] was 30% and the “Population Mitochondria Different-Phenotype (%)” value [5] was 9%. The “Population Mitotic Cells (%)” value [5] was 25%, the “Population Normal (%)” value [5] was 87% and the “Population Pyknosed Nuclei (%)” value [5] was 27%. The “Population Tubulin-Different-Phenotype (%)” value [5] was 46%, the “Total Cell Count” value [5] was 111 and the “Population Apoptotic (%)” value [6] was 66%. The “Population Fragmented Nuclei (%)” value [6] was 39%, the “Population Healthy Nuclei (%)” value [6] was 53% and the “Population Hoechst High Intensity Objects (%)” value [6] was 4%. For the same compound, the “Population Membrane Permeable-Phenotype (%)” value [6] was 13%, the “Population Mitochondria Different-Phenotype (%)” value [6] was 31% and the “Population Mitotic Cells (%)” value [6] was 33%. The “Population Normal (%)” value [6] was 95%, the “Population Pyknosed Nuclei (%)” value [6] was 7% and the “Population Tubulin-Different-Phenotype (%)” value [6] was 27%. The “Total Cell Count” value [6] was 86, the “Population Apoptotic (%)” value [1] was 63% and the “Population Fragmented Nuclei (%)” value [1] was 24%. For the same compound, the “Population Healthy Nuclei (%)” value [1] was 41%, the “Population Hoechst High Intensity Objects (%)” value [1] was 11% and the “Population Membrane Permeable-Phenotype (%)” value [1] was 42%. The “Population Mitochondria Different-Phenotype (%)” value [1] was 4%, the “Population Mitotic Cells (%)” value [1] was 36% and the “Population Normal (%)” value [1] was 88%. For the same compound, the “Population Pyknosed Nuclei (%)” value [1] was 33%, the “Population Tubulin-Different-Phenotype (%)” value [1] was 74% and the “Total Cell Count” value [1] was 173. For the same compound, the “Population Apoptotic (%)” value [2] was 86%, the “Population Fragmented Nuclei (%)” value [2] was 33% and the “Population Healthy Nuclei (%)” value [2] was 42%. For the same compound, the “Population Hoechst High Intensity Objects (%)” value [2] was 5%, the “Population Membrane Permeable-Phenotype (%)” value [2] was 24% and the “Population Mitochondria Different-Phenotype (%)” value [2] was 16%. For the same compound, the “Population Mitotic Cells (%)” value [2] was 13%, the “Population Normal (%)” value [2] was 94% and the “Population Pyknosed Nuclei (%)” value [2] was 23%. For the same compound, the “Population Tubulin-Different-Phenotype (%)” value [2] was 25%, the “Total Cell Count” value [2] was 133 and the “Population Apoptotic (%)” value [7] was 62%. For the same compound, the “Population Fragmented Nuclei (%)” value [7] was 30%, the “Population Healthy Nuclei (%)” value [7] was 33% and the “Population Hoechst High Intensity Objects (%)” value [7] was 11%. For the same compound, the “Population Membrane Permeable-Phenotype (%)” value [7] was 37%, the “Population Mitochondria Different-Phenotype (%)” value [7] was 7% and the “Population Mitotic Cells (%)” value [7] was 37%. The “Population Normal (%)” value [7] was 88%, the “Population Pyknosed Nuclei (%)” value [7] was 36% and the “Population Tubulin-Different-Phenotype (%)” value [7] was 50%. The “Total Cell Count” value [7] was 134, the “Population Apoptotic (%)” value [8] was 50% and the “Population Fragmented Nuclei (%)” value [8] was 36%. The “Population Healthy Nuclei (%)” value [8] was 54%, the “Population Hoechst High Intensity Objects (%)” value [8] was 7% and the “Population Membrane Permeable-Phenotype (%)” value [8] was 13%. The “Population Mitochondria Different-Phenotype (%)” value [8] was 32%, the “Population Mitotic Cells (%)” value [8] was 50% and the “Population Normal (%)” value [8] was 92%. For the same compound, the “Population Pyknosed Nuclei (%)” value [8] was 9%, the “Population Tubulin-Different-Phenotype (%)” value [8] was 28% and the “Total Cell Count” value [8] was 92. The “Population Apoptotic (%)” value [3] was 71%, the “Population Fragmented Nuclei (%)” value [3] was 27% and the “Population Healthy Nuclei (%)” value [3] was 50%. For the same compound, the “Population Hoechst High Intensity Objects (%)” value [3] was 9%, the “Population Membrane Permeable-Phenotype (%)” value [3] was 44% and the “Population Mitochondria Different-Phenotype (%)” value [3] was 2%. For the same compound, the “Population Mitotic Cells (%)” value [3] was 28%, the “Population Normal (%)” value [3] was 90% and the “Population Tubulin-Different-Phenotype (%)” value [3] was 76%. For the same compound, the “Total Cell Count” value [3] was 170, the “Population Apoptotic (%)” value [4] was 81% and the “Population Fragmented Nuclei (%)” value [4] was 32%. For the same compound, the “Population Healthy Nuclei (%)” value [4] was 45%, the “Population Hoechst High Intensity Objects (%)” value [4] was 10% and the “Population Membrane Permeable-Phenotype (%)” value [4] was 20%. For the same compound, the “Population Mitochondria Different-Phenotype (%)” value [4] was 14%, the “Population Mitotic Cells (%)” value [4] was 18% and the “Population Normal (%)” value [4] was 89%. For the same compound, the “Population Pyknosed Nuclei (%)” value [4] was 22%, the “Population Tubulin-Different-Phenotype (%)” value [4] was 21% and the “Total Cell Count” value [4] was 135. For the same compound, the “Population Apoptotic (%)” value [9] was 68%, the “Population Fragmented Nuclei (%)” value [9] was 31% and the “Population Healthy Nuclei (%)” value [9] was 34%. For the same compound, the “Population Hoechst High Intensity Objects (%)” value [9] was 18%, the “Population Membrane Permeable-Phenotype (%)” value [9] was 20% and the “Population Mitochondria Different-Phenotype (%)” value [9] was 3%. For the same compound, the “Population Mitotic Cells (%)” value [9] was 31%, the “Population Normal (%)” value [9] was 81% and the “Population Pyknosed Nuclei (%)” value [9] was 33%. The “Population Tubulin-Different-Phenotype (%)” value [9] was 56%, the “Total Cell Count” value [9] was 106 and the “Population Apoptotic (%)” value [10] was 80%. For the same compound, the “Population Fragmented Nuclei (%)” value [10] was 35%, the “Population Healthy Nuclei (%)” value [10] was 53% and the “Population Hoechst High Intensity Objects (%)” value [10] was 11%. For the same compound, the “Population Membrane Permeable-Phenotype (%)” value [10] was 28%, the “Population Mitochondria Different-Phenotype (%)” value [10] was 6% and the “Population Mitotic Cells (%)” value [10] was 20%. For the same compound, the “Population Normal (%)” value [10] was 88%, the “Population Pyknosed Nuclei (%)” value [10] was 10% and the “Population Tubulin-Different-Phenotype (%)” value [10] was 44%. The “Total Cell Count” value [10] was 105, the “Population Apoptotic (%)” value [11] was 66% and the “Population Fragmented Nuclei (%)” value [11] was 38%. The “Population Healthy Nuclei (%)” value [11] was 39%, the “Population Hoechst High Intensity Objects (%)” value [11] was 10% and the “Population Membrane Permeable-Phenotype (%)” value [11] was 50%. For the same compound, the “Population Mitochondria Different-Phenotype (%)” value [11] was 10%, the “Population Mitotic Cells (%)” value [11] was 33% and the “Population Normal (%)” value [11] was 89%. For the same compound, the “Population Pyknosed Nuclei (%)” value [11] was 22%, the “Population Tubulin-Different-Phenotype (%)” value [11] was 81% and the “Total Cell Count” value [11] was 135. For the same compound, the “Population Apoptotic (%)” value [12] was 95%, the “Population Fragmented Nuclei (%)” value [12] was 25% and the “Population Healthy Nuclei (%)” value [12] was 57%. The “Population Hoechst High Intensity Objects (%)” value [12] was 14%, the “Population Membrane Permeable-Phenotype (%)” value [12] was 35% and the “Population Mitochondria Different-Phenotype (%)” value [12] was 9%. For the same compound, the “Population Mitotic Cells (%)” value [12] was 4%, the “Population Normal (%)” value [12] was 85% and the “Population Pyknosed Nuclei (%)” value [12] was 17%. The “Population Tubulin-Different-Phenotype (%)” value [12] was 74% and the “Total Cell Count” value [12] was 145.
